Published values pooled from the literature.
Target: Serine/threonine-protein kinase Nek11 (NEK11, Homo sapiens, UniProt Q8NG66)
Sequence (Q8NG66 1-645, as in one of the studies): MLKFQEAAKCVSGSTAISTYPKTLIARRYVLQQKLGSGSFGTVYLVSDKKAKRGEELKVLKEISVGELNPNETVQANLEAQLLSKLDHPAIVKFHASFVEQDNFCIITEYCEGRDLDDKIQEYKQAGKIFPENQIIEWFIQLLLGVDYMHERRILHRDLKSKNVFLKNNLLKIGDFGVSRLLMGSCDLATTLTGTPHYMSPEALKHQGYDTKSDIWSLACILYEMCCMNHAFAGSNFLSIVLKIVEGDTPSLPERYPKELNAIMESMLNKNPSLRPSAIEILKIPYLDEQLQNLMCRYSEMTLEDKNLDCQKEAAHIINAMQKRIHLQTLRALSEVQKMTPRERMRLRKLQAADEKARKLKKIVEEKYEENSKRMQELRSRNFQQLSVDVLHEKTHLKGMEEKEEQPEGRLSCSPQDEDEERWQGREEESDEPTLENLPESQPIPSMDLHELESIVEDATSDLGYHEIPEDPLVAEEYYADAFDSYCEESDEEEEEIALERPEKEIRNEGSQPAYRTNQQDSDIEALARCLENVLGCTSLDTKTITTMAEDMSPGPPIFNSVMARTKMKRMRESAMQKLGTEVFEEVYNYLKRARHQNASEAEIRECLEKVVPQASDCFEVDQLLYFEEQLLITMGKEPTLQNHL

| SMILES | test | conditions | endpoint | result |
| --- | --- | --- | --- | --- |
| Cc1c(NC(=O)c2cc(C(N)=O)nc3cc(F)ccc23)c(C(F)(F)F)nn1Cc1ccc(C#N)cc1 | cell-free assay, competition with immobilised ligand | 1 µM | remaining binding | 100% |
| CCCOc1ccc(OC)c(F)c1C(=O)c1ccc(C(=O)N[C@@H]2CNC[C@H]2NC(=O)c2ccc3[nH]ncc3c2)cc1 | enzyme activity, inhibitor | 10 µM | remaining activity | 45% |
| C[C@H](c1ccc(F)cc1)N(Cc1cccc(C(=O)O)c1)C(=O)c1cnc2ccccc2c1 | cell-free assay, competition with immobilised ligand | 1 µM | remaining binding | 82% |
| CCN(CC)CCNC(=O)c1c(C)[nH]c(/C=C2\C(=O)Nc3ccc(F)cc32)c1C | enzyme activity, inhibitor | 10 µM | inhibition | 46% |
| COc1cc2ncnc(Nc3ccc(F)c(Cl)c3)c2cc1OCCCN1CCOCC1 | cell-free assay | 0.5 µM | remaining signal | 109% |
| CNC(=O)c1cc(Oc2ccc(NC(=O)Nc3ccc(Cl)c(C(F)(F)F)c3)cc2)ccn1 | enzyme activity, inhibitor | 10 µM | inhibition | 28% |
| NS(=O)(=O)c1cc(NC(=O)C2(c3ccccc3Cl)CC2)ccc1Oc1cccc(Cl)c1 | cell-free assay, competition with immobilised ligand | 1 µM | remaining binding | 100% |
| CN1CC(Oc2cnc(C#N)cc2-c2ccn3nc(NC(=O)C4CC4)cc3c2)C1 | enzyme activity, inhibitor | 1 µM | inhibition | 11% |
| CC(C)(O)[C@H]1CC[C@H](Nc2ccc3ncc(-c4cccc(C(F)(F)F)c4)n3n2)CC1 | enzyme activity, inhibitor | 1 µM | remaining activity | 120% |
| CC(C)(C)c1nc2c(s1)c1nc(N)ncc1c1ccc(NS(=O)(=O)c3c(F)cccc3F)c(F)c12 | enzyme activity, inhibitor, radiometric | 1 µM | remaining activity | 60% |
| Cc1ccc(Nc2nccc(N(C)c3ccc4c(C)n(C)nc4c3)n2)cc1S(N)(=O)=O | enzyme activity, inhibitor | 0.3 µM | inhibition | -9% |
| Nc1ncnc2occ(-c3ccc(NC(=O)Nc4cc(C(F)(F)F)ccc4F)cc3)c12 | cell-free assay, inhibitor | 20 µM | remaining signal | 9.3% |
| Cc1sc(C(=O)NC2COC2)cc1-n1cc(NC(=O)Nc2c(F)cccc2Cl)cn1 | enzyme activity, inhibitor | 10 µM | remaining activity | 70% |
| N#CCCc1ccc2c(c1)-c1[nH]c3ccc([N+](=O)[O-])cc3c1CC(=O)N2 | cell-free assay | 0.5 µM | remaining signal | 101% |
| CN([C@@H]1CCc2c(CC(=O)O)c3ccccc3n2C1)S(=O)(=O)c1ccc(F)cc1 | cell-free assay, competition with immobilised ligand | 1 µM | remaining binding | 100% |
| C#Cc1cccc(Nc2ncnc3cc(OCCOC)c(OCCOC)cc23)c1 | cell-free assay | 0.5 µM | remaining signal | 114% |
| CC(=O)N1CCC(c2ccc(C(=O)NC(=N)N)cc2C(F)(F)F)CC1 | cell-free assay, competition with immobilised ligand | 1 µM | remaining binding | 100% |
| Oc1cccc(-c2nc(N3CCOCC3)c3oc4ncccc4c3n2)c1 | cell-free assay | 0.5 µM | remaining signal | 109% |
| C[C@H](c1cccc(C#N)c1)n1cc(Cl)cc(C(N)=O)c1=N | cell-free assay, competition with immobilised ligand | 1 µM | remaining binding | 100% |
| O=C(Nc1cnn(-c2csc(C(=O)NC3COC3)c2)c1)Nc1ccccc1Cl | enzyme activity, inhibitor | 5 µM | remaining activity | 145% |
